Results taken from ChEMBL document CHEMBL4152296, “Synthesis, biological evaluation and molecular modeling of novel azaspiro dihydrotriazines as influenza virus inhibitors targeting the host factor dihydrofolate reductase (DHFR)” (Eur J Med Chem, 2018).
Active and inactive are the calls of the source. The rule behind the calls is not given here.

How the values were obtained:
[1] = test system: Influenza A virus; assay: Antiviral activity against Influenza A virus (A/Puerto Rico/8/34(H1N1)) infected in MDCK cells assessed as protection against virus-induced reduction in cell viability after 3 to 6 days by MTS assay; type: functional, organism-based; conditions: A/Puerto Rico/8/1934(H1N1)
Procedure, shortened: (§1)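 MDCK cells seeded at 9000/well and infected one day later (semiconfluent) with 100 CCID50 virus. Medium was FCS-free Ultra MDCK with 2 μg/mL TPCK-trypsin. Serial five-fold compound dilutions (top 100 μM) were added with the virus, followed by 3–6 days at 35 °C. MTS read-out gave % protection versus virus and mock controls. EC50 was interpolated from semi-log curves; mean of two or three experiments.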

[2] = test system: Influenza B virus; assay: Antiviral activity against Influenza B virus B/Ned/537/05 infected in MDCK cells assessed as protection against virus-induced reduction in cell viability after 3 to 6 days by MTS assay; type: functional, organism-based; conditions: B/Ned/537/05, MDCK; procedure, shortened: as §1
[3] = Cytotoxicity against MDCK cells assessed as alterations in normal cell morphology measured after 3 to 6 days by microscopic analysis; type: cell-based, Canis lupus familiaris; conditions: dog
Procedure, shortened: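 Uninfected MDCK cultures in FCS-free Ultra MDCK medium with trypsin received five-fold compound dilutions (up to […]) for 3–6 days at 35 °C. Microscopy scored morphology, and MCC was taken as the lowest concentration causing minimal rounding, shrinking or lysis.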

[4] = test system: MDCK; assay: Cytotoxicity against MDCK cells assessed as reduction in cell viability measured after 3 to 6 days by MTS assay; type: cell-based, Canis lupus familiaris; conditions: dog
Procedure, shortened: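 Mock-infected MDCK plates were run in parallel (FCS-free Ultra MDCK medium with TPCK-trypsin) with serial five-fold dilutions up to […], 35 °C for 3–6 days. CC50 was interpolated from semi-log dose-response curves; mean of two or three experiments.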

[5] = test system: Respiratory syncytial virus; assay: Antiviral activity against Respiratory syncytial virus Long infected in human HeLa cells assessed as inhibition of virus-induced cytopathic effect after 3 to 6 days by MTS based microscopy; type: functional, organism-based
[6] = Cytotoxicity against human HeLa cells assessed as alterations in normal cell morphology measured after 3 to 6 days by microscopic analysis; type: cell-based
Procedure, shortened: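 Mock-infected HeLa cultures in 2% FCS medium received serial five-fold dilutions […] for 3–6 days at 37 °C. MCC was the lowest concentration giving microscopically visible minimal change in cell morphology (rounding, shrinking, lysis).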

[7] = test system: Vero; assay: Cytotoxicity against African green monkey Vero cells assessed as reduction in cell viability measured after 3 to 6 days by MTS assay; type: cell-based; conditions: chlorocebus sabaeus
[8] = test system: Human alphaherpesvirus 1; assay: Antiviral activity against Herpes simplex virus type 1 infected in human HEL299 cells assessed as inhibition of virus-induced cytopathic effect after 3 to 6 days by MTS assay; type: functional, organism-based
[9] = test system: Human alphaherpesvirus 2; assay: Antiviral activity against Herpes simplex virus type 2 infected in human HEL299 cells assessed as inhibition of virus-induced cytopathic effect after 3 to 6 days by MTS assay; type: functional, organism-based
[10] = test system: Vaccinia virus; assay: Antiviral activity against Vaccinia virus infected in human HEL299 cells assessed as inhibition of virus-induced cytopathic effect after 3 to 6 days by MTS assay; type: functional, organism-based; conditions: Orthopoxvirus vaccinia
[11] = test system: Human adenovirus 2; assay: Antiviral activity against Human adenovirus type 2 infected in human HEL299 cells assessed as inhibition of virus-induced cytopathic effect after 3 to 6 days by MTS assay; type: functional, organism-based
[12] = test system: Human immunodeficiency virus; assay: Antiviral activity against HIV; type: functional, organism-based
[13] = test system: Human coronavirus 229E; assay: Antiviral activity against Human coronavirus 229E infected in human HEL299 cells assessed as inhibition of virus-induced cytopathic effect after 3 to 6 days by MTS assay; type: functional, organism-based
[14] = test system: Human respirovirus 3; assay: Antiviral activity against Parainfluenza virus 3 infected in African green monkey Vero cells assessed as inhibition of virus-induced cytopathic effect after 3 to 6 days by MTS assay; type: functional, organism-based
[15] = test system: Vesicular stomatitis virus; assay: Antiviral activity against Vesicular stomatitis virus infected in human HEL299 cells assessed as inhibition of virus-induced cytopathic effect after 3 to 6 days by MTS assay; type: functional, organism-based
[16] = test system: Sindbis virus; assay: Antiviral activity against Sindbis virus infected in African green monkey Vero cells assessed as inhibition of virus-induced cytopathic effect after 3 to 6 days by MTS assay; type: functional, organism-based
[17] = test system: Yellow fever virus; assay: Antiviral activity against Yellow fever virus infected in African green monkey Vero cells assessed as inhibition of virus-induced cytopathic effect after 3 to 6 days by MTS assay; type: functional, organism-based
[18] = test system: Punta Toro virus; assay: Antiviral activity against Punta Toro virus infected in African green monkey Vero cells assessed as inhibition of virus-induced cytopathic effect after 3 to 6 days by MTS assay; type: functional, organism-based
[19] = test system: Coxsackievirus B4; assay: Antiviral activity against Coxsackie B4 virus infected in human HeLa cells assessed as inhibition of virus-induced cytopathic effect after 3 to 6 days by MTS assay; type: functional, organism-based
[20] = test system: Mammalian orthoreovirus 1; assay: Antiviral activity against Reovirus-1 infected in African green monkey Vero cells assessed as inhibition of virus-induced cytopathic effect after 3 to 6 days by MTS assay; type: functional, organism-based

Structure (SMILES) | EC50 [1] [µM] | EC50 [2] [µM] | MCC [3] [µM] | CC50 [4] [µM] | EC50 [5] [µM] | MCC [6] [µM] | Activity [7] | Activity [8] | Activity [9] | Activity [10] | Activity [11] | Activity [12] | Activity [13] | Activity [14] | Activity [15] | Activity [16] | Activity [17] | Activity [18] | Activity [19] | Activity [20]
NC1=NC2(CCN(C(=O)C3CCC3)CC2)N(c2cccc(Cl)c2)C(N)=N1 | 35 | 7.7 | ≥ 20 | > 100 | > 100 | > 100 | Non-Toxic | inactive | inactive | inactive | inactive | inactive | inactive | inactive | inactive | inactive | inactive | inactive | inactive | inactive
Cl.NC1=NC2(CCCN(Cc3ccccc3)C2)N(c2ccc(Cl)cc2)C(N)=N1 (stereo not given) | > 100 | > 100 | 100 | 45 | > 100 | 100 | Non-Toxic | inactive | inactive | inactive | inactive | inactive | inactive | inactive | inactive | inactive | inactive | inactive | inactive | inactive
CC(C)(C)OC(=O)N1CCC2(CC1)N=C(N)N=C(N)N2Cc1cccc(Cl)c1 | > 100 | > 100 | > 100 | > 100 | > 100 | > 100 | Non-Toxic | inactive | inactive | inactive | inactive | inactive | inactive | inactive | inactive | inactive | inactive | inactive | inactive | inactive
COCCN1C(N)=NC(N)=NC12CCN(C(=O)NC1CCC(C)CC1)CC2 (stereo not given) | > 100 | > 100 | > 100 | > 100 | > 100 | > 100 | Non-Toxic | inactive | inactive | inactive | inactive | inactive | inactive | inactive | inactive | inactive | inactive | inactive | inactive | inactive
Cl.NC1=NC2(CCCN(Cc3ccccc3)C2)N(c2ccccc2)C(N)=N1 (stereo not given) | > 100 | > 100 | > 100 | > 100 | > 100 | > 100 | Non-Toxic | inactive | inactive | inactive | inactive | inactive | inactive | inactive | inactive | inactive | inactive | inactive | inactive | inactive
COCCN1C(N)=NC(N)=NC12CCN(C(=O)Nc1ccc(OC)cc1)CC2 | > 100 | > 100 | > 100 | > 100 | > 100 | > 100 | Non-Toxic | inactive | inactive | inactive | inactive | inactive | inactive | inactive | inactive | inactive | inactive | inactive | inactive | inactive
CCCCC(=O)N1CCC2(CC1)N=C(N)N=C(N)N2c1cccc(OC)c1 | > 100 | 28 | ≥ 100 | > 100 | > 100 | > 100 | Non-Toxic | inactive | inactive | inactive | inactive | inactive | inactive | inactive | inactive | inactive | inactive | inactive | inactive | inactive
COCCN1C(N)=NC(N)=NC12CCN(C(=O)C1CC1)CC2 | > 100 | > 100 | > 100 | > 100 | > 100 | > 100 | Non-Toxic | inactive | inactive | inactive | inactive | inactive | inactive | inactive | inactive | inactive | inactive | inactive | inactive | inactive
COc1cccc(N2C(N)=NC(N)=NC23CCN(C(=O)OC(C)(C)C)CC3)c1 | 87 | 39 | ≥ 100 | > 100 | > 100 | > 100 | Non-Toxic | inactive | inactive | inactive | inactive | inactive | inactive | inactive | inactive | inactive | inactive | inactive | inactive | inactive
COc1cccc(N2C(N)=NC(N)=NC23CCN(C(=O)c2ccc(C(F)(F)F)cc2C)CC3)c1 | > 100 | > 100 | > 100 | > 100 | > 100 | > 100 | Non-Toxic | inactive | inactive | inactive | inactive | inactive | inactive | inactive | inactive | inactive | inactive | inactive | inactive | inactive
